# In ChEMBL document CHEMBL1221205, “Structural and mechanistic basis of penicillin-binding protein inhibition by lactivicins” (Nat Chem Biol, 2007):
# Columns and labels:
# Streptococcus pneumoniae [1] = assay: Antibacterial activity against penicillin-sensitive Streptococcus pneumoniae R6 […]; assay type: functional
# Summary of the method: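 Strain grown in Todd-Hewitt medium at 37 °C to OD600 0.3, then plated on Columbia blood agar with 5% horse blood containing compound at 0 to 100 µg ml-1. MIC taken as the concentration giving visible growth arrest on plates.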
# Streptococcus pneumoniae [2] = assay: Antibacterial activity against penicillin-resistant Streptococcus pneumoniae 38040505 […]; assay type: functional
# Summary of the method: (§1)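 Strains grown in Todd-Hewitt medium at 37 °C to OD600 0.3, then plated on Columbia blood agar with 5% horse blood containing LTV or PLTV at 0 to 100 µg ml-1. MIC taken as the concentration at visually determined growth arrest on plates. Ratio lines compare resistant-strain MIC with the R6 MIC obtained the same way.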
# Streptococcus pneumoniae [3] = assay: Antibacterial activity against penicillin-resistant Streptococcus pneumoniae 4790 […]; assay type: functional; summary of the method: as §1
# Streptococcus pneumoniae [4] = assay: Antibacterial activity against penicillin-resistant Streptococcus pneumoniae 38030509 […]; assay type: functional; summary of the method: as §1
# Streptococcus pneumoniae [5] = assay: Antibacterial activity against penicillin-resistant Streptococcus pneumoniae 5204 […]; assay type: functional; summary of the method: as §1
# Streptococcus pneumoniae [6] = assay: Ratio of MIC for penicillin-resistant Streptococcus pneumoniae 38040505 to MIC for penicillin-sensitive Streptococcus pneumoniae R6; assay type: functional; summary of the method: as §1
# Streptococcus pneumoniae [7] = assay: Ratio of MIC for penicillin-resistant Streptococcus pneumoniae 4790 to MIC for penicillin-sensitive Streptococcus pneumoniae R6; assay type: functional; summary of the method: as §1
# Streptococcus pneumoniae [8] = assay: Ratio of MIC for penicillin-resistant Streptococcus pneumoniae 38030509 to MIC for penicillin-sensitive Streptococcus pneumoniae R6; assay type: functional; summary of the method: as §1
# Streptococcus pneumoniae [9] = assay: Ratio of MIC for penicillin-resistant Streptococcus pneumoniae 5204 to MIC for penicillin-sensitive Streptococcus pneumoniae R6; assay type: functional; summary of the method: as §1
# [10] = target: T1, Penicillin-binding protein 2x (Streptococcus pneumoniae serotype 4 (strain ATCC BAA-334 / TIGR4), UniProt P14677); assay: Inhibition of penicillin-resistant Streptococcus pneumoniae 5204 PBP2x after 60 mins by SDS-PAGE
# T1 sequence (P14677 whole entry, looked up): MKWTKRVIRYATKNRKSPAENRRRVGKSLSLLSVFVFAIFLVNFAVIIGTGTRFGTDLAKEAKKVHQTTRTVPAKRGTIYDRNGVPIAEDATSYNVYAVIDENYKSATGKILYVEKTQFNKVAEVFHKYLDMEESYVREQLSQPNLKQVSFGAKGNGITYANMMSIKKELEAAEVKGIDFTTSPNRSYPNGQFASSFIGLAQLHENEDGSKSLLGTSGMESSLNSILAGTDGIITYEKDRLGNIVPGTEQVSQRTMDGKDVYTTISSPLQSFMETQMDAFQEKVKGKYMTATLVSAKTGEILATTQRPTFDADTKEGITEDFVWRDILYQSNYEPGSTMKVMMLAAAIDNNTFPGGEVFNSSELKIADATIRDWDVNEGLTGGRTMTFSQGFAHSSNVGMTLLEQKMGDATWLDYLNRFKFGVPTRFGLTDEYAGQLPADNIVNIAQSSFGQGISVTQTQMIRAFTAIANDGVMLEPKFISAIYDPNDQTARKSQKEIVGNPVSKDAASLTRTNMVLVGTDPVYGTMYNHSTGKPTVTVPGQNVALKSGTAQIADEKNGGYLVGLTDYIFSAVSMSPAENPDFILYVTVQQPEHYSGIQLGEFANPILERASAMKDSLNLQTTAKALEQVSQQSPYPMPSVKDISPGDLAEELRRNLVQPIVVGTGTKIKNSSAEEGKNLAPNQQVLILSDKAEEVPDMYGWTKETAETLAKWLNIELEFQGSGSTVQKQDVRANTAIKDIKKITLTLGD
# Summary of the method: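 PBP2x-5204 (0.8 µM) preincubated with PLTV for 60 min in 10 mM sodium phosphate pH 7.0, 30 °C, with 1% dimethylformamide. Residual active enzyme counterlabeled with 10 µM fluorescein-ampicillin for 40 min, then analyzed by SDS-PAGE and fluorescence. IC50 fitted from background-subtracted residual activity against inhibitor concentration.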
# [11] = target: T1, Penicillin-binding protein 2x; assay: Inhibition of penicillin-resistant Streptococcus pneumoniae 5204 PBP2x after 120 mins by SDS-PAGE
# Summary of the method: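 PBP2x-5204 (0.8 µM) preincubated with LTV for 120 min, then remaining active PBP counterlabeled with 10 µM fluorescein-ampicillin for 40 min. Bands resolved by SDS-PAGE with fluorescence imaging; background subtracted. IC50 fitted from residual activity versus inhibitor concentration. Kinetic work at 30 °C in 10 mM sodium phosphate pH 7.0.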
Compound,MIC (Streptococcus pneumoniae [1]),MIC (Streptococcus pneumoniae [2]),MIC (Streptococcus pneumoniae [3]),MIC (Streptococcus pneumoniae [4]),MIC (Streptococcus pneumoniae [5]),Ratio (Streptococcus pneumoniae [6]),Ratio (Streptococcus pneumoniae [7]),Ratio (Streptococcus pneumoniae [8]),Ratio (Streptococcus pneumoniae [9]),IC50 [10],IC50 [11]
O=C(COc1ccccc1)N[C@H]1CON([C@@]2(C(=O)O)CCC(=O)O2)C1=O [PHENOXYACETYL LACTIVICIN],15 µg/mL,80 µg/mL,> 100 µg/mL,> 100 µg/mL,90 µg/mL,5.3,5.3,5.3,5.3,7.9 µM,–
CC1(C)S[C@@H]2[C@H](NC(=O)Cc3ccccc3)C(=O)N2[C@H]1C(=O)O [PENICILLIN G],0.01 µg/mL,1.5 µg/mL,1.5 µg/mL,2 µg/mL,6 µg/mL,150,150,150,150,–,–
CC(=O)NC1CON(C2(C(=O)O)CCC(=O)O2)C1=O (centres undefined) [LACTIVICIN],2 µg/mL,10 µg/mL,20 µg/mL,20 µg/mL,> 20 µg/mL,5,5,5,5,–,150 µM
